Reference: PMC12207910 (European journal of pharmaceutical sciences : official …, 2024)
Like-named read-outs stand apart in the source and are kept apart here. Non-standard residues stand in square brackets, D forms with d. Residues, ends and D or L forms follow the SMILES beside them. Dip = N[C@H](C(=O)O)C(c1ccccc1)c1ccccc1; hArg = N=C(N)NCCCC[C@H](N)C(=O)O; Agp = N=C(N)NC[C@H](N)C(=O)O

Assays:
[1] = tested on: human red blood cells (hRBC); experiment: Hemolytic activity; type: cell-based; details: concentration at which 50% hemolysis was observed
[2] = tested on: human red blood cells (hRBC); details: cited from earlier work
[3] = tested on: P. aeruginosa (ATCC 27883); details: cited from earlier work
S. aureus (ATCC 29213) [4] = details: cited from earlier work
E. coli (ATCC 25922) [5] = details: cited from earlier work
MRSA (ATCC BAA-1556) = details: cited from earlier work
S. aureus (ATCC 29213) [6] = details: highest MIC of three independent experiments
[7] = tested on: P. aeruginosa (ATCC 27883); details: highest MIC of three independent experiments
E. coli (ATCC BAA-2452) = type: cell-based, Escherichia coli; details: E. coli (ATCC BAA-2452)
[8] = tested on: Pseudomonas aeruginosa (ATCC BAA-1744), imipenem resistant; details: Imipenem resistant strain
[9] = tested on: Klebsiella pneumonia (ATCC 13883)
[10] = tested on: Escherichia coli (ATCC BAA-2452), NDM-1
E. coli (ATCC 25922) [11] = details: highest MIC of three independent experiments
[12] = tested on: E. coli (ATCC 25922) and E. coli (ATCC BAA-2452); experiment: Resistance development study, repeated exposure; type: cell-based; details: E. coli strains; 18 exposures
[13] = tested on: E. coli (ATCC BAA-2452) biofilm; experiment: Antibiofilm activity, XTT assay; type: cell-based, Escherichia coli
How it was run: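 Bacterial suspensions at 5×10^5 CFU/mL in MH broth were grown 24 h at 37 °C to form biofilms, then washed twice with PBS. […] Biofilms were rewashed, then given XTT plus phenazine methosulfate for 1 h in the dark at 37 °C, and A492 was read. Percentage decrease versus untreated wells; triplicate, run twice.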

[14] = tested on: Pseudomonas aeruginosa (ATCC 10145)
[15] = tested on: Klebsiella pneumonia (ATCC BAA-2470), carbapenem resistant; details: Carbapenem resistant strain
[16] = tested on: Acinetobacter baumannii (ATCC BAA1605), ciprofloxacin resistant; details: Ciprofloxacin resistant strain

## N=C(N)NCCCC[C@@H]1NC(=O)[C@H](CCCNC(=N)N)NC(=O)[C@H](CCCCNC(=N)N)NC(=O)[C@H](C(c2ccccc2)c2ccccc2)NC(=O)[C@H](Cc2c[nH]c3ccccc23)NC(=O)[C@H](C(c2ccccc2)c2ccccc2)NC(=O)[C@H](CCCNC(=N)N)NC1=O [7c, c[hArg-Arg-hArg-Arg-Dip-Trp-Dip]] (cyclo([Dip]W[Dip][hArg]R[hArg]R))
[1]
  HC50: 160 µg/mL

## c[Arg-Arg-Arg-Arg-Nal-Nal-Nal] [8b]
[2]
  HC50: 80 µg/mL
[3]
  MIC P. aeruginosa (ATCC 27883): 12.5 µg/mL
S. aureus (ATCC 29213) [4]
  MIC S. aureus (ATCC 29213): 3.1 µg/mL
E. coli (ATCC 25922) [5]
  MIC E. coli (ATCC 25922): 25 µg/mL
MRSA (ATCC BAA-1556)
  MIC MRSA (ATCC BAA-1556): 3.1 µg/mL

## N=C(N)NCCC[C@@H]1NC(=O)[C@H](CCCNC(=N)N)NC(=O)[C@H](Cc2c[nH]c3ccccc23)NC(=O)[C@H](C(c2ccccc2)c2ccccc2)NC(=O)[C@H](C(c2ccccc2)c2ccccc2)NC(=O)[C@H](CCCNC(=N)N)NC(=O)[C@H](CCCNC(=N)N)NC1=O [3c, c[Arg-Arg-Arg-Arg-Dip-Dip-Trp]] (cyclo([Dip][Dip]WRRRR))
[1]
  HC50: 100 µg/mL

## N=C(N)NCCC[C@@H]1NC(=O)[C@H](CCCNC(=N)N)NC(=O)[C@H](CCCNC(=N)N)NC(=O)[C@H](C(c2ccccc2)c2ccccc2)NC(=O)[C@H](C(c2ccccc2)c2ccccc2)NC(=O)[C@H](Cc2c[nH]c3ccccc23)NC(=O)[C@H](CCCNC(=N)N)NC1=O [3a, c[Arg-Arg-Arg-Arg-Trp-Dip-Dip]] (cyclo([Dip][Dip]RRRRW))
[1]
  HC50: 85 µg/mL

## N=C(N)NCCC[C@@H]1NC(=O)[C@H](CCCNC(=N)N)NC(=O)[C@H](CCCNC(=N)N)NC(=O)[C@H](Cc2c[nH]c3ccccc23)NC(=O)[C@H](C(c2ccccc2)c2ccccc2)NC(=O)[C@H](Cc2c[nH]c3ccccc23)NC(=O)[C@H](CCCNC(=N)N)NC1=O [5a, c[Arg-Arg-Arg-Arg-Trp-Dip-Trp]] (cyclo([Dip]WRRRRW))
[1]
  HC50: 220 µg/mL

## N=C(N)NCCC[C@@H]1NC(=O)[C@H](CCCNC(=N)N)NC(=O)[C@H](Cc2c[nH]c3ccccc23)NC(=O)[C@H](C(c2ccccc2)c2ccccc2)NC(=O)[C@H](C(c2ccccc2)c2ccccc2)NC(=O)[C@H](CCCNC(=N)N)NC1=O [1c, c[Arg-Arg-Arg-Dip-Dip-Trp]] (cyclo([Dip][Dip]WRRR))
[1]
  HC50: 65 µg/mL

## Polymyxin B
S. aureus (ATCC 29213) [6]
  MIC S. aureus (ATCC 29213): 0.7 µg/mL
[7]
  MIC P. aeruginosa (ATCC 27883): 0.7 µg/mL
E. coli (ATCC BAA-2452); CaCl2 2 mM
  MIC CaCl2: 0.7 µg/mL
E. coli (ATCC BAA-2452); KCl […]
  MIC KCl: 0.7 µg/mL
E. coli (ATCC BAA-2452); MH media without salt ions or serum
  MIC Control: 0.7 µg/mL
E. coli (ATCC BAA-2452); MgCl2 1 mM
  MIC MgCl2: 1.5 µg/mL
E. coli (ATCC BAA-2452); NH4Cl 6 mM
  MIC NH4Cl: 0.7 µg/mL
E. coli (ATCC BAA-2452); NaCl 150 mM
  MIC NaCl: 0.7 µg/mL
E. coli (ATCC BAA-2452); fetal bovine serum 25%
  MIC FBS (25%): 3.1 µg/mL
[8]
  MIC Pseudomonas aeruginosa (ATCC BAA-1744): 0.7 µg/mL
[9]
  MIC Klebsiella pneumonia (ATCC 13883): 6.2 µg/mL
[10]
  MIC Escherichia coli (ATCC BAA-2452): 0.7 µg/mL
E. coli (ATCC 25922) [11]
  MIC E. coli (ATCC 25922): 0.7 µg/mL
[12]
  change in MIC after repeated exposure (resistance development): negligible changes in the MIC values
[13]; at 2× the MIC
  reduction in biofilm mass: 61%
[13]; at MIC
  reduction in biofilm mass: 46%
[14]
  MIC Pseudomonas aeruginosa (ATCC 10145): 0.7 µg/mL
[1]
  HC50: >500 µg/mL
[15]
  MIC Klebsiella pneumonia (ATCC BAA-2470): 1.5 µg/mL
[16]
  MIC Acinetobacter baumannii (ATCC BAA1605): 0.7 µg/mL

## cyclo(RRRR[Dip][Dip][Dip]) [8a]
[2]
  HC50: 70 µg/mL
[3]
  MIC P. aeruginosa (ATCC 27883): 12.5 µg/mL
S. aureus (ATCC 29213) [4]
  MIC S. aureus (ATCC 29213): 3.1 µg/mL
E. coli (ATCC 25922) [5]
  MIC E. coli (ATCC 25922): 12.5 µg/mL
MRSA (ATCC BAA-1556)
  MIC MRSA (ATCC BAA-1556): 3.1 µg/mL

## CC(C)C[C@@H]1NC(=O)[C@H](C(c2ccccc2)c2ccccc2)NC(=O)[C@H](CCCNC(=N)N)NC(=O)[C@H](CCCNC(=N)N)NC(=O)[C@H](CCCNC(=N)N)NC(=O)[C@H](CCCNC(=N)N)NC(=O)[C@H](C(c2ccccc2)c2ccccc2)NC1=O [6a, c[Arg-Arg-Arg-Arg-Dip-Leu-Dip]] (cyclo([Dip]L[Dip]RRRR))
[1]
  HC50: 155 µg/mL

## N=C(N)NCCC[C@@H]1NC(=O)[C@H](CCCNC(=N)N)NC(=O)[C@H](C(c2ccccc2)c2ccccc2)NC(=O)[C@H](Cc2c[nH]c3ccccc23)NC(=O)[C@H](C(c2ccccc2)c2ccccc2)NC(=O)[C@H](CCCNC(=N)N)NC1=O [1b, c[Arg-Arg-Arg-Dip-Trp-Dip]] (cyclo([Dip]RRR[Dip]W))
[1]
  HC50: 75 µg/mL

## N=C(N)NC[C@@H]1NC(=O)[C@H](CNC(=N)N)NC(=O)[C@H](CNC(=N)N)NC(=O)[C@H](C(c2ccccc2)c2ccccc2)NC(=O)[C@H](Cc2c[nH]c3ccccc23)NC(=O)[C@H](C(c2ccccc2)c2ccccc2)NC(=O)[C@H](CNC(=N)N)NC1=O [7a, c[Agp-Agp-Agp-Agp-Dip-Trp-Dip]] (cyclo([Agp][Agp][Agp][Agp][Dip]W[Dip]))
[1]
  HC50: 240 µg/mL

## N=C(N)NCCC[C@@H]1NC(=O)[C@H](CCCNC(=N)N)NC(=O)[C@H](CCCNC(=N)N)NC(=O)[C@H](C(c2ccccc2)c2ccccc2)NC(=O)[C@H](C(c2ccccc2)c2ccccc2)NC(=O)[C@H](Cc2c[nH]c3ccccc23)NC1=O [1a, c[Arg-Arg-Arg-Trp-Dip-Dip]] (cyclo([Dip][Dip]RRRW))
[1]
  HC50: 50 µg/mL
